The list is not random: actives were taken first. Their share in the collection is about 2.9%.
TRPC6 activator: mouse TRPC6 channel activators, primary screen, cell-based, HEK293, membrane potential dye | Short transient receptor potential channel 6 (Mus musculus), Q61143 | HEK293-TRPC6 membrane potential dye fluorescence; active compounds read high | B-score at 10 µM | 310,000 compounds, 0.13% hits | AID 2550, 2010;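 active = B-score of the integrated fluorescence ratio above library mean plus 3 SD, and starting fluorescence ratio within library mean plus 5 SD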;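 also: higher score means more depolarization so channel activation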
TRPC4 PAM: positive allosteric modulators of TRPC4, primary screen, cell-based, mouse TRPC4beta, HEK293 mu-opioid, Fluo-4 calcium; B-score at 10 µM; 310,000 compounds, 0.42% hits; DAMGO EC20, Fluo-4 Ca2+ flux; active compounds read high;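 active = B-score of calcium response area above 5 SD of library B-scores, with initial fluorescence ratio within 5 SD of library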
TRPC4 block: inhibitors of mouse TRPC4 channel, primary screen, Fluo4 calcium, HEK293 TRPC4beta/mu-opioid cells; DAMGO-evoked Fluo4 calcium flux; active compounds read low; B-score at 10 µM; 300,000 compounds, 0.39% hits;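 active = B-score over 3 SD under the library average, no early fluorescence shift, positive overall ratio signal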
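material = TRPC4beta/mu-opioid receptor HEK293 cell line | probe or stimulus = sequential submaximal and maximal DAMGO stimulation | compound dosing = one concentration per compound | measured by = Fluo4 Ca2+ flux fluorescence | evaluation = integrated fluorescence ratio relative to baseline, converted to per-well B score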
TRPC4 agonist: activators of mouse TRPC4 channel, primary screen, Fluo4 calcium, HEK293 TRPC4beta/mu-opioid cells; Fluo4 calcium fluorescence; active compounds read high; B-score at 10 µM; 310,000 compounds, 0.49% hits; AID 2237, 2010;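 active = B-score above 5 SD of library B-scores, and initial fluorescence ratio not above library mean plus 5 SD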;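 also: positive B-score marks a calcium rise read as TRPC4 activation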
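Material: HEK293 stable line with TRPC4beta plus mu-opioid receptor; technique: Fluo4 calcium-sensitive dye fluorescence, kinetic, 1 Hz baseline; timing: Fluo4 dye loading 45 min at room temperature, 110 s recording; controls: assay buffer as low control, maximal DAMGO as high control; read-out: integrated baseline-normalised fluorescence ratio, converted to per-well B score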
Kir21 block: inhibitors of mouse Kir2.1 inward-rectifier potassium channel; 310,000 compounds, 0.85% hits; HEK293-Kir2.1, FluxOR thallium flux fluorescence; active compounds read low; AID 1672, 2009; Inward rectifier potassium channel 2 (Mus musculus), P35561; B-score at 10 µM;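 active = fluorescence ratio B-score at or below minus 3 SD of library scores, with starting-brightness B-score within 2 SD, cut at about -4.2 in these data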;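 also: channel flux triggered by added potassium and thallium sulfate stimulus; B-score of peak minus minimum fluorescence over baseline after thallium stimulus; more negative B-score means stronger Kir2.1 block with less thallium influx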
TRPC6 inh: mouse TRPC6 channel inhibitors, primary screen, cell-based, HEK293, membrane potential dye | ACh-evoked depolarization; active compounds read low | 310,000 compounds, 1.1% hits | B-score at 10 µM | Short transient receptor potential channel 6 (Mus musculus), Q61143;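 active = B-score under library mean minus 3 SD, initial fluorescence not abnormally high, positive integrated signal ratio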;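 also: B-score derived from integrated fluorescence ratio over the kinetic read; more negative B-score means stronger inhibition of depolarization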
Each line names hits and unclear results; the compound was inactive in the other large screens.

COc1ccc(CC(=O)Nc2ccccc2N2CCCC2)cc1	Kir21 block -6.3
CCOc1ccc(N(CC(=O)Nc2ccc(C)cc2)S(=O)(=O)c2c(C)[nH]c(=O)[nH]c2=O)cc1	none
CC(C)C[C@H]1CN=C(Nc2ccccc2)N1CCCC1CCCCC1	none
COc1ccc(CN(C)C(=O)c2sccc2-c2ccccc2)c(OC)c1	none
O=[N+]([O-])c1c(Nc2cccc(O)c2)cc(Cl)c2nonc12	Kir21 block -7.4
CC(C)S(=O)(=O)c1csc(NC(=O)Nc2cccc([N+](=O)[O-])c2)c1Cl	none
CCCCCc1ccc(OCCC[n+]2ccccc2)c(CCCCC)c1	none
C=CCc1cc(Cl)ccc1OCCCNC(C)C	none
CCOC(=O)C1(CCOc2ccccc2)CCN(Cc2cc(OC)ccc2OC)CC1	TRPC4 agonist 98
COc1ccc(C(CNC(=O)Cc2cccs2)N(C)C)cc1 (stereo not given)	TRPC4 agonist 99
CC1(C)Cc2cccc(OCC(=O)NCCOc3ccccc3)c2O1	none
Cc1ccc(OCC(=O)NNC(=S)NC(=O)C2CC2)c(C)c1	none
CC(SCc1ccccc1)C(=O)NCc1ccccn1 (stereo not given)	TRPC4 PAM 10
COc1cc(/C=N/NC(=O)C(=O)NCc2ccco2)cc(Br)c1O	none
COc1ccc(C2CC(=O)N(CCCN(C)CCc3ccc(OC)c(OC)c3)C2)cc1 (stereo not given)	TRPC4 PAM 13
Cc1ccc(S(=O)(=O)NC(CC(=O)O)c2cccs2)cc1 (stereo not given)	none
CCOc1cc(CNC2CCCC2)c(Cl)cc1OCC(=O)Nc1ccccc1	Kir21 block -4.5
CC(O)CNCCOc1ccccc1OCc1ccccc1 (stereo not given)	none
CCOC(=O)C1CCCN(C(c2ccccn2)c2c(C)[nH]c3ccccc23)C1 (stereo not given)	TRPC4 agonist 148
C/C(=N/Nc1ccnc2cc(Cl)ccc12)c1ccc(N)cc1	TRPC4 agonist 63
COc1ccc(S(=O)(=O)NN(C)c2ncc(C(F)(F)F)cc2Cl)cc1	Kir21 block -8
COc1ccc(CCCc2nnc(SCc3nc4ccccc4c(=O)[nH]3)n2C)c(C)c1	none
CCOC(=O)N1CCN(c2c(NCCCN(CC)CC)c(=O)c2=O)CC1	none
O=C(Nc1cnn(C23CC4CC(CC(C4)C2)C3)c1)c1cnn2cccnc12	TRPC4 PAM 73
CCOc1cc(S(=O)(=O)NCc2ccccc2)c(OCC)cc1-n1cnnn1	none
CCCCn1c(N)c(N(CCC(C)C)C(=O)C2CC(=O)N(c3ccc(OC)cc3OC)C2)c(=O)[nH]c1=O (stereo not given)	none
CCN(CC)CC(=O)Nc1cccc2c1C(=O)c1ccccc1C2=O	none
COc1ccc(S(=O)(=O)N2CCC(C(=O)NCCc3ccccc3)CC2)cc1	none
CCOc1ccc(CN2CCNC(=O)C2CC(=O)NCCc2ccccn2)cc1 (stereo not given)	TRPC4 agonist 112
O=c1c([N+](=O)[O-])cccn1Cc1cccc(Br)c1	none
c1ccc(Nc2nc(Nc3ccccc3)nc(N3CCNCC3)n2)cc1	TRPC4 agonist 146
COc1ccc(OCc2n(CC(=O)OC3CC(C)CCC3C(C)C)c3ccccc3[n+]2C)cc1 (stereo not given)	Kir21 block -9.9
Brc1ccc(OCc2ccccc2)c(CNCC2CCCO2)c1 (stereo not given)	TRPC4 block -6
COc1ccccc1OCCSc1nc2ccccc2n1CCO	Kir21 block -4.3
CC(C)c1ccc(CNCCCSc2ncccn2)cc1	none
CCc1ccc(NC(=O)COc2ccc3c(c2)OCO3)cc1	none
COc1ccc(C(=O)OCC[N+]2(C)CCOCC2)cc1	none
Cc1sc2ncnc(NCC(c3ccco3)N(C)C)c2c1C (stereo not given)	TRPC4 agonist 188
CC(C)CNC(=S)N(CCO)Cc1cc2cc3c(cc2[nH]c1=O)OCO3	none
Cc1ccc(-n2c(-c3ccccc3)c[n+]3c2CCc2ccccc2-3)c(C)c1	Kir21 block -8.2, TRPC6 inh -5.5
O=C(c1cccc(S(=O)(=O)N2CCc3ccccc32)c1)N1CCN(c2ccccn2)CC1	TRPC6 activator 16
COc1cc(N2N=C(c3ccccc3)CC2c2ccccc2)c(C=O)cc1C=O (stereo not given)	none
Cc1ccc(C)c(NC(=O)c2ccccc2C(=O)c2ccccc2)c1	none
O=C1CSC(c2ccc(Cl)cc2)N1C1CCCCC1 (stereo not given)	Kir21 block -6.1
CC(=O)C[C@H]1c2ccccc2S(=O)(=O)N1C1CCCC1	Kir21 block -4.8 (no result: TRPC4 block)
CNCC(=O)Nc1ccc(Cl)c(C(F)(F)F)c1	TRPC4 PAM 28
O=C(CC1CC2CCC1C2)NC1CCCCCCC1 (stereo not given)	none
CC(C)CCNC(=O)CN(Cc1ccc(F)cc1)C(=O)CCC(=O)Nc1ccccn1	none
O=C(c1ccc(Cl)c(Cl)c1)N(Cc1ccco1)c1ccc(O)cc1	TRPC4 block -7, Kir21 block -4.3
Cc1cc(Cl)c(OCCCNC2CCCC2)c(Br)c1	none
Cc1ccc(CC(=O)NC(C)CCc2ccccc2)cc1 (stereo not given)	none
Cc1cc(=O)oc2c(C)c(OCC(=O)N3CCC(C(=O)O)CC3)ccc12	none
Cc1ccc(OCC(=O)NNC(=S)NC(=O)C2CCCCC2)c(C)c1	TRPC4 agonist 54
O=C(Cc1ccc(Br)cc1)NC1CCN(Cc2ccccc2)CC1	TRPC4 PAM 12
COc1ccc(CCNC(=O)Cn2cccc2C(=O)c2ccccc2C)cc1OC	Kir21 block -5
Cc1ccccc1CSc1nnc(-c2ccco2)n1Cc1ccco1	Kir21 block -8.2
Cc1cc(C)c(C)c(OCCNCc2ccccc2)c1	Kir21 block -5.5
CC1CCC(C(C)C)C(OC(=O)C[n+]2cc(-c3ccc(Cl)cc3)n3c2CCCCC3)C1 (stereo not given)	Kir21 block -8.6

High-throughput results deposited in PubChem by Johns Hopkins Ion Channel Center.
